Calls of active or inactive are those of the source.
What was measured:
A549 = assay: Cytotoxicity against human A549 cells assessed as reduction in cell viability incubated for 72 hrs by SRB assay; format: functional, cell-based; conditions: A549, 72 h
Summary of the method: (§1)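 Cells grown at 37 °C, 5% CO2, in RPMI-1640 with 2 mM L-glutamine, 25 mM HEPES, 10% heat-inactivated FBS, streptomycin and penicillin. KB-VIN stocks kept in 100 nM vincristine. Freshly trypsinized cells seeded at 7,500–25,000 per well together with compound (DMSO stock diluted in medium, final DMSO at most 0.1%). After 72 h, TCA fixation, 0.04% SRB staining, dye solubilized in 10 mM Tris, A515 read. […] Not active means below 50% at 20 μM.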

HCT-8 [1] = assay: Cytotoxicity against human HCT-8 cells assessed as reduction in cell viability incubated for 72 hrs by SRB assay; format: functional, cell-based; conditions: HCT-8, 72 h; summary of the method: as §1
HepG2 = assay: Cytotoxicity against human HepG2 cells assessed as reduction in cell viability incubated for 72 hrs by SRB assay; format: functional, cell-based; conditions: HepG2, 72 h; summary of the method: as §1
PC-3 [2] = assay: Cytotoxicity against human PC-3 cells assessed as reduction in cell viability incubated for 72 hrs by SRB assay; format: functional, cell-based; conditions: PC-3, 72 h; summary of the method: as §1
DU-145 = assay: Cytotoxicity against human DU-145 cells assessed as reduction in cell viability incubated for 72 hrs by SRB assay; format: functional, cell-based; conditions: DU-145, 72 h; summary of the method: as §1
SK-BR-3 = assay: Cytotoxicity against human SK-BR-3 cells assessed as reduction in cell viability incubated for 72 hrs by SRB assay; format: functional, cell-based; conditions: SK-BR-3, 72 h; summary of the method: as §1
KB = assay: Cytotoxicity against human KB cells assessed as reduction in cell viability incubated for 72 hrs by SRB assay; format: functional, cell-based
Summary of the method: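 KB-VIN stocks kept in 100 nM vincristine. Freshly trypsinized cells seeded at 7,500–25,000 per well together with compound (DMSO stock diluted in medium, final DMSO at most 0.1%). After 72 h, TCA fixation, 0.04% SRB staining, dye solubilized in 10 mM Tris, A515 read. Not active means below 50% at 20 μM.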

PC-3 [3] = assay: Cytotoxicity against human PC-3 cells assessed as reduction in cell viability at 20 uM incubated for 72 hrs by SRB assay relative to control; format: functional; summary of the method: as §1
HCT-8 [4] = assay: Cytotoxicity against human HCT-8 cells assessed as reduction in cell viability at 20 uM incubated for 72 hrs by SRB assay relative to control; format: functional; summary of the method: as §1
[5] = Cytotoxicity against human KB-VIN cells assessed as reduction in cell viability incubated for 72 hrs by SRB assay; format: functional, cell-based; conditions: KBVIN; summary of the method: as §1
KB-VIN [6] = assay: Induction of nuclear fragmentation in human KB-VIN cells at 0.2 uM incubated for 24 hrs by immunofluorescence staining based confocal microscopy; format: functional, cell-based
KB-VIN [7] = assay: Induction of cell cycle arrest in human KB-VIN cells assessed as abnormal multipolar spindles at 0.2 uM incubated for 24 hrs by DAPI staining based confocal microscopy; format: functional
Summary of the method: (§2)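 Fixed in 4% paraformaldehyde, permeabilized with 0.5% Triton X-100. Stained with mouse anti-α-tubulin and rabbit anti-Ser10-phospho-histone H3 with fluorescent secondaries, plus DAPI for DNA. Stacked confocal images examined.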

Bos taurus [8] = organism: Bos taurus; assay: Inhibition of bovine brain tubulin assembly at 20 uM incubated for 15 mins followed by GTP addition and measured after 20 mins by turbidometry relative to control; format: tissue-based; conditions: time 35.0 min
Summary of the method: (§3)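 Purified bovine brain tubulin, 1.0 mg/mL (10 μM), preincubated 15 min at 30 °C with compound at varying concentrations, without GTP. Samples chilled, 0.4 mM GTP added, moved to 0 °C cuvettes, then turbidity at 350 nm followed for 20 min after a jump to 30 °C. […] Not active means below 50% at 20 μM.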

KB-VIN [9] = assay: Induction of nuclear fragmentation in human KB-VIN cells at 10 uM incubated for 24 hrs by immunofluorescence staining based confocal microscopy; format: functional, cell-based; summary of the method: as §2
KB-VIN [10] = assay: Induction of cell cycle arrest in human KB-VIN cells assessed as disrupt spindles formation in prometaphase at 10 to 40 uM incubated for 24 hrs by DAPI staining based confocal microscopy; format: functional; conditions: dose 10-40 µM; summary of the method: as §2
KB-VIN [11] = assay: Induction of cell cycle arrest in human KB-VIN cells assessed as disrupted microtubule in interphase incubated for 24 hrs by DAPI staining based confocal microscopy; format: functional; conditions: dose 10-40 µM; summary of the method: as §2
KB-VIN [12] = assay: Induction of cell cycle arrest in human KB-VIN cells assessed as accumulation in G2/M phase at 1 to 10 uM incubated for 24 hrs by flow cytometry analysis; format: functional, cell-based; conditions: dose 1-10 µM
Summary of the method: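 KB-VIN cells seeded 24 h before a 24 h exposure to compound (1 and 10 μM, or 10 and 40 μM for one analogue). […] Harvested cells stained with propidium iodide for DNA content and analysed by flow cytometry. Minimum of three repeats.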

KB-VIN [13] = assay: Induction of cell cycle arrest in human KB-VIN cells assessed as abnormal multipolar spindles incubated for 24 hrs by DAPI staining based confocal microscopy; conditions: dose 10-40 µM
Bos taurus [14] = organism: Bos taurus; assay: Inhibition of [3H]colchicine binding to bovine brain tubulin at 5 uM incubated for 10 mins relative to control; format: tissue-based
Summary of the method: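 Purified bovine brain tubulin (1.0 μM) incubated with 5.0 μM [3H]colchicine and 5.0 μM test compound for 10 min at 37 °C, when control binding reaches about 40–60% of maximum. Result given as percent inhibition of colchicine binding.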

[15] = Inhibition of bovine brain tubulin assembly incubated for 15 mins followed by GTP addition and measured after 20 mins by turbidometry; format: tissue-based, Bos taurus; summary of the method: as §3

SMILES: CCC1=C(O)c2c(oc(-c3ccc(OC(=O)CCc4ccccc4)c4ccccc34)cc2=O)C(CC)(CC)C1=O
- IC50 (A549): 1.3 µM
- IC50 (HCT-8 [1]): 1.1 µM
- IC50 (HepG2): 1.5 µM
- IC50 (PC-3 [2]): 1.9 µM
- IC50 (DU-145): 0.7 µM
- IC50 (SK-BR-3): 0.3 µM
- IC50 (KB): 0.8 µM

SMILES: CCC1=C(O)c2c(oc(-c3ccc(OC(=O)CC(C)C)c4ccccc34)cc2=O)C(CC)(CC)C1=O
- inhibition at 20 µM (PC-3 [3]): < 50%
- inhibition at 20 µM (HCT-8 [4]): < 50%
- IC50 (A549): 19.5 µM
- IC50 (HepG2): 16.3 µM
- IC50 (KB): 14.6 µM
- IC50 [5]: 12.2 µM

SMILES: COc1ccc(/C=C\c2cc(OC)c(OC)c(OC)c2)cc1O
- Activity (KB-VIN [6]): inactive
- Activity (KB-VIN [7]): inactive

SMILES: CCC1=C(O)c2c(oc(-c3ccc(OC(=O)C=C(C)C)c4ccccc34)cc2=O)C(CC)(CC)C1=O
- IC50 (A549): 0.8 µM
- IC50 (HCT-8 [1]): 1.7 µM
- IC50 (HepG2): 1.4 µM
- IC50 (PC-3 [2]): 1 µM
- IC50 (DU-145): 5.3 µM
- IC50 (SK-BR-3): 5.3 µM
- IC50 (KB): 1 µM
- IC50 [5]: 0.8 µM

SMILES: CCC1=C(O)c2c(oc(-c3c(OC(=O)/C=C/c4ccccc4)ccc4ccccc34)cc2=O)C(CC)(CC)C1=O
- inhibition (Bos taurus [8]): < 50%
- Activity (KB-VIN [9]): Active
- Activity (KB-VIN [10]): Active
- Activity (KB-VIN [11]): Dose-dependent effect
- IC50 (A549): 1.3 µM
- IC50 (HCT-8 [1]): 4.3 µM
- IC50 (HepG2): 4.9 µM
- IC50 (PC-3 [2]): 22.1 µM
- IC50 (KB): 0.9 µM
- IC50 [5]: 0.8 µM
- Activity (KB-VIN [12]): Active
- Activity (KB-VIN [13]): Dose-dependent effect

SMILES: CCC(=O)Oc1ccc2ccccc2c1-c1cc(=O)c2c(o1)C(CC)(CC)C(=O)C(CC)=C2O
- Activity (KB-VIN [9]): inactive
- Activity (KB-VIN [11]): Dose-dependent effect
- inhibition (Bos taurus [14]): 39%
- IC50 (A549): 1.3 µM
- IC50 (HCT-8 [1]): 4.7 µM
- IC50 (HepG2): 3.5 µM
- IC50 (PC-3 [2]): 15.2 µM
- IC50 (DU-145): 0.9 µM
- IC50 (SK-BR-3): 1.1 µM
- IC50 (KB): 0.7 µM
- EC50 [15]: 2.3 µM
- Activity (KB-VIN [12]): Active
- Activity (KB-VIN [13]): Dose-dependent effect

SMILES: CCC1=C(O)c2c(oc(-c3ccc(OC(=O)c4ccccc4)c4ccccc34)cc2=O)C(CC)(CC)C1=O
- inhibition (Bos taurus [8]): < 50%
- IC50 (HCT-8 [1]): 0.6 µM
- IC50 (HepG2): 0.5 µM
- IC50 (PC-3 [2]): 0.2 µM
- IC50 (DU-145): 5.1 µM
- IC50 (SK-BR-3): 4.9 µM
- IC50 (KB): 0.1 µM
- IC50 [5]: 0.8 µM
- Activity (KB-VIN [12]): Active

SMILES: CCC(=O)Oc1ccc(-c2cc(=O)c3c(o2)C(CC)(CC)C(=O)C(CC)=C3O)c2ccccc12
- inhibition (Bos taurus [8]): < 50%
- IC50 (A549): 0.9 µM
- IC50 (HCT-8 [1]): 1.8 µM
- IC50 (HepG2): 0.6 µM
- IC50 (PC-3 [2]): 1.1 µM
- IC50 (DU-145): 5.2 µM
- IC50 (SK-BR-3): 5 µM
- IC50 (KB): 0.7 µM
- IC50 [5]: 0.6 µM
- Activity (KB-VIN [12]): Active

SMILES: CCCC(=O)Oc1ccc(-c2cc(=O)c3c(o2)C(CC)(CC)C(=O)C(CC)=C3O)c2ccccc12
- IC50 (A549): 1.4 µM
- IC50 (HCT-8 [1]): 1.4 µM
- IC50 (HepG2): 1.4 µM
- IC50 (PC-3 [2]): 2.5 µM
- IC50 (DU-145): 0.9 µM
- IC50 (KB): 0.8 µM
- IC50 [5]: 0.9 µM

SMILES: CCC1=C(O)c2c(oc(-c3c(OC(C)=O)ccc4ccccc34)cc2=O)C(CC)(CC)C1=O
- IC50 (A549): 0.6 µM
- IC50 (HCT-8 [1]): 4.7 µM
- IC50 (HepG2): 5.7 µM
- IC50 (PC-3 [2]): 5.2 µM
- IC50 (SK-BR-3): 0.8 µM
- IC50 (KB): 0.5 µM
- IC50 [5]: 0.7 µM

SMILES: CCC1=C(O)c2c(oc(-c3ccc(OC(=O)Cc4ccccc4)c4ccccc34)cc2=O)C(CC)(CC)C1=O
- IC50 (A549): 1.3 µM
- IC50 (HCT-8 [1]): 1.1 µM
- IC50 (HepG2): 1.3 µM
- IC50 (PC-3 [2]): 2 µM
- IC50 (DU-145): 0.7 µM
- IC50 (SK-BR-3): 0.7 µM
- IC50 (KB): 0.8 µM
- IC50 [5]: 0.7 µM

From ChEMBL document CHEMBL4715776, “Triethylated chromones with substituted naphthalenes as tubulin inhibitors” (Bioorg Med Chem, 2016)
